This is one part of a sample in which hits are shown more often than they occur.
T cruzi repl: blocks replication of Trypanosoma cruzi; T. cruzi beta-gal in NIH3T3, luminescence, 90 h; inhibition, % (concentration not given with the values); 300,000 tested, 1.4% active;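 active = mean inhibition across valid replicates above about 55%, limit read from the data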;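 also: signal also drops with host cell toxicity which is not excluded here; 0% = plate median of DMSO wells and 100% = zero luminescence signal; higher percent means less beta-gal luminescence so fewer parasites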
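System – NIH/3T3 host cells with β-galactosidase reporter T. cruzi · Doses – single 50 nL compound addition per well in DMSO · Reagent – 5000 T. cruzi trypomastigotes/well · Medium – Low-serum DMEM with 2% FBS · Timing – ≥90 h infection period, 3 h prior cell attachment · Evaluation – parasite load inhibition, % · Technique – GalScreen luminescence, 60 min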
CHOP inh: CHOP inhibition in unfolded protein response. 220,000 tested, 3.8% active. CHO-K1 CHOP-promoter luciferase, tunicamycin-induced, 15-18 h. inhibition, % at 10 µM. AID 2732;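 active = compounds that reduced the stress-induced luciferase reporter signal by more than about 70% of percent inhibition, limit read from the data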;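 also: 0% = tunicamycin plus vehicle and 100% = wells without tunicamycin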
L major viab: reduces viability of Leishmania major promastigotes; inhibition, % at 10 µM; 200,000 tested, 9% active; AID 1063; resazurin fluorescence viability; in the data active = inhibition above about 50%;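 also: promastigotes grown with compound for 44 hours at 28 °C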
UPR XBP1 act: activators of adaptive arm of unfolded protein response (XBP1); CHO-XBP1 luciferase reporter, IRE1-XBP1 UPR activation, luminescence; percent of tunicamycin response, DMSO as zero; activation, % at 20 µM; 330,000 tested, 0.33% active; AID 463104;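 active = versus positive control, 20 µM dose yields 30% or more activation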;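 also: 100% = tunicamycin at 10 µg/mL and 0% = DMSO only wells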
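Material: CHO-XBP1 cells stably carrying IRE1-XBP1-driven luciferase reporter | Medium: F12 with 10% serum | Compound dosing: 20 µM single concentration, DMSO 1% | Incubation: Overnight seeding at 37 °C, 6 h compound treatment at 37 °C | Detection: Steady-Glo luminescence read | Read-out basis: % activation of reporter signal versus tunicamycin and DMSO controls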
Dynein cargo inh: blocks dynein driven cargo transport along microtubules. 3617.4 mouse cells, GR-EGFP nuclear translocation imaging; test concentration mostly 20 µM; stimulated with dexamethasone, 1 µM; active compounds read low. z-score, hits read low. 220,000 tested, 0.47% active. AID 1381;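 active = plate z-score of nuclear minus cytoplasmic receptor signal below a set negative limit, without overly bright fluorescence or cell loss, cut at about -3.5 in these data, passing the limit was not always enough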;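 also: z-score of nuclear minus cytoplasmic ring GR-EGFP intensity difference per well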
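Schedule: 48 h induction, then 1 h compound, then 30 min agonist, 37 °C. Buffer or medium: tetracycline-free induction medium containing charcoal-stripped FBS. Reagent: 1.0 µM final dexamethasone stimulus. Evaluation: nuclear versus cytoplasmic GR-EGFP signal, averaged per well. Signal: high-content fluorescence imaging after fixation.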
CHOP UPR activ: activators of apoptotic arm of unfolded protein response (CHOP); 330,000 tested, 0.34% active; AID 449763; activation, % at 10 µM; CHO-CHOP luciferase reporter, UPR activation, luminescence; percent of tunicamycin response over DMSO baseline;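 active = at 10 µM dose, activation of 40% or more, normalized to positive control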;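 also: 100% = tunicamycin at 10 µg/mL and 0% = DMSO alone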
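System: CHO-CHOP luciferase reporter cell line | Buffer or medium: F12 medium containing 10% fetal bovine serum | Doses: One dose, 10 µM in 0.5% DMSO | Times: 6 h compound exposure at 37 °C after overnight seeding | Signal: Luciferase luminescence | Read-out: % activation vs tunicamycin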
Numbers without * were called inactive; nt = not tested or not shown.

SMILES | T cruzi repl | CHOP inh | L major viab | UPR XBP1 act | Dynein cargo inh | CHOP UPR activ
O=C(Nc1c(F)cccc1F)c1cnc(N2CCN(c3ccccn3)CC2)c2ccccc12 | 20 | 36 | 79* | 4 | -1.1 | 1
Cc1cc(C)c(C)c(OCC(O)CN2CCN(c3ccccn3)CC2)c1 (configuration not stated) | -6 | nt | nt | -4 | nt | 1
O=C1ON=C(c2ccccc2)/C1=C/c1ccccc1 | -15 | nt | nt | -6 | nt | 0
CC(C)(C)C(=O)Nc1nnc(CSCc2ccccc2F)s1 | 8 | 33 | 100* | -4 | -0.29 | -4
O=[N+]([O-])c1cccc(COc2ncnc3cc([N+](=O)[O-])ccc23)c1 | 64* | 14 | nt | -4 | -0.64 | -2
Cc1cccc(NC(=O)N2CCCc3ccccc32)c1C | -15 | nt | nt | -4 | nt | 0
CCN(C(=O)c1cc2c(=O)[nH]c3ccc(C)cc3c2s1)c1ccccc1C | 56* | 96* | nt | 7 | 0.15 | 13
Cc1cccc(NC(=O)CNC(=O)CSc2nnc(C(F)(F)F)n2C)c1C | nt | nt | nt | -1 | nt | -1
CN(C)CCCNC(=O)C1(O)c2cc(Br)ccc2NC(=O)N1c1ccc(Cl)cc1 (configuration not stated) | -1 | nt | nt | -2 | nt | 1
Cc1cc(C)n(Cc2ccc(Cl)c(Cl)c2)c(=O)c1S(=O)(=O)c1ccccc1 | 9 | 74* | 2 | nt | -0.43 | nt
CCn1c(SC)nnc1-c1sc2cc(Cl)ccc2c1Cl | 24 | 66 | 87* | 0 | 2.1 | 3
Cc1cccc(NC(=O)/C(C#N)=C\c2cc(C)n(-c3ccc(C(=O)O)cc3)c2C)c1 | -6 | -7 | -8 | 2 | -0.3 | 1
O=C(CCC(=O)N(CC(=O)NC1CCCC1)C1CCCCC1)Nc1ccccn1 | -13 | -6 | -4 | -2 | -0.08 | -1
COCCNC(=O)c1c(N)n(-c2cccc(C)c2)c2nc3ccccc3nc12 | 9 | 77* | 35 | -1 | -0.24 | 0
O=C(COC(=O)/C=C/c1ccc(C(F)(F)F)cc1)NC1CCS(=O)(=O)C1 (configuration not stated) | 9 | nt | nt | 1 | nt | 1
CCN(CC)Cc1c(O)ccc2occ(C(=O)c3ccc(OC)cc3)c12 | 23 | 6 | 88* | -3 | -0.22 | 0
CCOC(=O)C1(Cc2cccc(Cl)c2)CCCN(C(=O)c2cnn(CC)c2)C1 (configuration not stated) | 8 | nt | nt | 2 | nt | 4
Cc1cccc(-c2cc3nc4c(c(N5CCC6(CC5)OCCO6)n3n2)CCCC4)c1 | nt | nt | 65* | 7 | -0.35 | 5
N#CC1=C(N)N2C(=C(C#N)C13CCN(Cc1ccccc1)CC3)Nc1ccccc12 | -5 | -13 | 6 | 1 | -0.12 | -1
Cc1ccc(CS(=O)Cc2ccc(C(=O)N3CCN(c4ccccc4)CC3)o2)cc1 (configuration not stated) | 56* | nt | nt | -7 | nt | 0
N#Cc1cn(N2CCCCC2)c(=O)[nH]c1=O | -4 | nt | nt | 1 | nt | 1
CCCCNC(=O)Cn1c(=O)oc2cc(S(=O)(=O)N3CC(C)CC(C)C3)ccc21 (configuration not stated) | -4 | 94* | -12 | 0 | 0.74 | -2
Cc1cc(Nc2ccc3c(c2)OCCO3)c2ccccc2n1 | 1 | -2 | 95* | -6 | -0.12 | -3
CCCN(CCC)c1nc(N)nc(-c2cc(Cl)ccc2OC)n1 | 22 | 34 | 58* | -3 | -0.6 | 0
COc1ccc(C(=O)CC(=O)c2ccccc2O)cc1 | 3 | nt | nt | -5 | nt | 6
SMILES | T cruzi repl | CHOP inh | L major viab | UPR XBP1 act | Dynein cargo inh | CHOP UPR activ
COc1ccc(Cn2ccnc2)cc1[N+](=O)[O-] | -27 | 7 | -1 | 3 | 0.65 | 0
O=C1c2cccc3cccc(c23)C(=O)N1CC1CCN(S(=O)(=O)c2ccc(F)cc2)CC1 | 23 | 16 | 98* | 3 | 0.77 | 1
Cc1ccc(C(=O)/C=C/c2ccc(-c3ccccc3[N+](=O)[O-])o2)cc1 | -15 | 30 | 1 | 0 | -0.72 | 2
Cc1[nH]c2ccccc2c1C(=O)C(=O)N1CCCc2ccccc21 | -6 | 25 | 6 | -3 | 2.3 | 3
CCC(CC)Nc1ccc(C(CC(N)=O)NC(=O)Cc2cccc3ccccc23)cc1[N+](=O)[O-] (configuration not stated) | -1 | nt | nt | -1 | nt | 0
O=C(c1ccco1)N1CCN(CC2CC3C=CC2C3)CC1 (configuration not stated) | nt | -6 | 93* | 6 | -0.0032 | 2
O=C(/C=C/c1ccc(S(=O)(=O)N2CCOCC2)cc1)NCc1ccccc1Cl | 13 | -23 | 80* | 1 | -0.15 | 2
Cc1occc1C(=O)Nc1sc2c(c1C(N)=O)CCC(C(C)(C)C)C2 (configuration not stated) | 11 | 59 | -1 | 0 | 1.1 | 2
Cc1ccc(OCCNC(=O)C(=O)NCc2ccco2)cc1 | -47 | 15 | -6 | -1 | 1.5 | -1
O=C(COC(=O)CC1CC2CCC1C2)NC(=O)NCc1ccco1 (configuration not stated) | 1 | 82* | -4 | 0 | -0.88 | -3
O=C(c1ccc(-n2cccc2)cc1)N1CCN(Cc2ccccc2)CC1 | -14 | 29 | 75* | 2 | -0.61 | 2
COC(=O)C(CCSC)NC(=O)c1cc2c(n(-c3ccccc3)c1=O)CC(C)(C)CC2=O (configuration not stated) | 7 | -11 | 84* | -3 | 0.044 | 1
Cc1ccc(C)c(-n2ccnc2SCC(=O)Nc2cccc(S(=O)(=O)NC3=NCCC3)c2)c1 | nt | nt | nt | -1 | nt | 2
O=C(NC1CCN(Cc2ccccc2)CC1)c1cncc(Br)c1 | 16 | 29 | 67* | 1 | 1.5 | 3
O=C(NCc1nc2ccccc2[nH]1)C1=C[C@@H](C2CCCCC2)C[C@@H](OCc2ccc(CO)cc2)O1 | 38 | 25 | 74* | -2 | 0.22 | 0
CC(Oc1ccc2cc(-c3ccccc3)c(=O)oc2c1)C(=O)NCC1CCC(C(=O)O)CC1 (configuration not stated) | 9 | nt | nt | -3 | nt | -2
CCN(C(=O)N1CCOCC1)c1ccccc1C | 3 | nt | nt | -1 | nt | -2
C=CCc1ccc(OCCCCN2CC(C)OC(C)C2)c(OC)c1 (configuration not stated) | 13 | -30 | 98* | -2 | -0.3 | 1
CCCC(=O)Nc1nc(C)c(-c2csc(Nc3ccccc3OC)n2)s1 | 12 | 60 | 59* | 0 | -0.89 | 2
CCCC1C2CN(C(C)C)CC=C2C(C#N)=C(N)C1(C#N)C#N (configuration not stated) | 13 | -6 | 76* | nt | 4.4 | nt
Nc1cc2c3c(cccc3c1)C(=O)N(CCN1CCCC1)C2=O | 78* | 28 | nt | nt | 1.4 | nt
CCOc1ccc(C(=O)N[C@H](C(=O)Nc2cccc(S(=O)(=O)N3CCCCC3)c2)C(C)C)cc1 | 9 | 85* | 97* | 1 | 1.3 | 2
CCOc1cc(/C=N/NC(=O)CN2CCCCC2)ccc1OCc1ccc(Cl)cc1 | -9 | 23 | 99* | 0 | 2.1 | 2

Screens from PubChem.
